Measured values reported in ChEMBL document CHEMBL4052657, “Design, synthesis and biological evaluation of sulfonamide-substituted diphenylpyrimidine derivatives (Sul-DPPYs) as potent focal adhesion kinase (FAK) inhibitors with antitumor activity” (Bioorg Med Chem, 2017).

Columns and labels:
PANC-1 [1] = test: Antiproliferative activity against human PANC1 cells assessed as cell viability at 0.5 uM after 24 hrs by CCK8 assay relative to control; format: functional; conditions: PANC-1, 24 h, read-out: Activity
ASPC1 [2] = test: Induction of apoptosis in human AsPC1 cells assessed as late apoptotic cells at 1 uM after 72 hrs by Annexin-V-FITC/propidium iodide staining based flow cytometry relative to control; format: functional
Outline: (§1)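 AsPC-1 cells at 2 to 5 ×10⁵ cells/well were treated for 72 h with DMSO solvent control or compound at 1, 5 or 10 µM in medium with 5% FBS. Cells were then […], stained with annexin V-FITC/propidium iodide and analysed by flow cytometry.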

PANC-1 [3] = test: Antiproliferative activity against human PANC1 cells assessed as cell viability at 0.5 uM after 72 hrs by CCK8 assay (reference value: 97.5%); format: functional; conditions: PANC-1, 72 h, read-out: Activity
ASPC1 [4] = test: Induction of apoptosis in human AsPC1 cells assessed as early apoptotic cells at 5 uM after 72 hrs by Annexin-V-FITC/propidium iodide staining based flow cytometry relative to control; format: functional; outline: as §1
PANC-1 [5] = test: Antiproliferative activity against human PANC1 cells after 72 hrs by CCK8 assay; conditions: PANC-1, 72 h
PANC-1 [6] = test: Antiproliferative activity against human PANC1 cells assessed as cell viability at 2 uM after 24 hrs by CCK8 assay relative to control; format: functional; conditions: PANC-1, 24 h, read-out: Activity
PANC-1 [7] = test: Antiproliferative activity against human PANC1 cells assessed as cell viability at 8 uM after 48 hrs by CCK8 assay (reference value: 99%); format: functional; conditions: PANC-1, 48 h, read-out: Activity
ASPC1 [8] = test: Antiproliferative activity against human AsPC1 cells assessed as cell viability at 1.25 uM after 72 hrs by CCK8 assay (reference value: 96.9%); format: functional; conditions: ASPC1, 72 h, read-out: Activity
ASPC1 [9] = test: Antiproliferative activity against human AsPC1 cells assessed as cell viability at 5 uM after 48 hrs by CCK8 assay (reference value: 98.6%); format: functional; conditions: ASPC1, 48 h, read-out: Activity
ASPC1 [10] = test: Antiproliferative activity against human AsPC1 cells assessed as cell viability at 1.25 uM after 24 hrs by CCK8 assay relative to control; format: functional; conditions: ASPC1, 24 h, read-out: Activity
ASPC1 [11] = test: Antiproliferative activity against human AsPC1 cells assessed as cell viability at 1.25 uM after 48 hrs by CCK8 assay (reference value: 98.6%); format: functional; conditions: ASPC1, 48 h, read-out: Activity
ASPC1 [12] = test: Induction of apoptosis in human AsPC1 cells assessed as necrotic cells at 5 uM after 72 hrs by Annexin-V-FITC/propidium iodide staining based flow cytometry relative to control; format: functional; outline: as §1
ASPC1 [13] = test: Antiproliferative activity against human AsPC1 cells after 72 hrs by CCK8 assay; conditions: ASPC1, 72 h
L02 = test: Antiproliferative activity against human LO2 cells after 72 hrs by CCK8 assay; conditions: L02, 72 h
ASPC1 [14] = test: Induction of apoptosis in human AsPC1 cells assessed as viable cells at 1 uM after 72 hrs by Annexin-V-FITC/propidium iodide staining based flow cytometry relative to control; format: functional; conditions: ASPC1, 72 h, read-out: Activity; outline: as §1
ASPC1 [15] = test: Induction of apoptosis in human AsPC1 cells assessed as early apoptotic cells at 1 uM after 72 hrs by Annexin-V-FITC/propidium iodide staining based flow cytometry relative to control; format: functional; outline: as §1
PANC-1 [16] = test: Antiproliferative activity against human PANC1 cells assessed as cell viability at 8 uM after 24 hrs by CCK8 assay relative to control; format: functional; conditions: PANC-1, 24 h, read-out: Activity
ASPC1 [17] = test: Induction of apoptosis in human AsPC1 cells assessed as viable cells at 10 uM after 72 hrs by Annexin-V-FITC/propidium iodide staining based flow cytometry relative to control; format: functional; conditions: ASPC1, 72 h, read-out: Activity; outline: as §1
ASPC1 [18] = test: Antiproliferative activity against human AsPC1 cells assessed as cell viability at 10 uM after 24 hrs by CCK8 assay relative to control; format: functional; conditions: ASPC1, 24 h, read-out: Activity
PANC-1 [19] = test: Antiproliferative activity against human PANC1 cells assessed as cell viability at 0.5 uM after 48 hrs by CCK8 assay (reference value: 99%); format: functional; conditions: PANC-1, 48 h, read-out: Activity
ASPC1 [20] = test: Antiproliferative activity against human AsPC1 cells assessed as cell viability at 10 uM after 48 hrs by CCK8 assay (reference value: 98.6%); format: functional; conditions: ASPC1, 48 h, read-out: Activity
ASPC1 [21] = test: Antiproliferative activity against human AsPC1 cells assessed as cell viability at 5 uM after 72 hrs by CCK8 assay (reference value: 96.9%); format: functional; conditions: ASPC1, 72 h, read-out: Activity
ASPC1 [22] = test: Induction of apoptosis in human AsPC1 cells assessed as late apoptotic cells at 10 uM after 72 hrs by Annexin-V-FITC/propidium iodide staining based flow cytometry relative to control; format: functional; outline: as §1
ASPC1 [23] = test: Induction of apoptosis in human AsPC1 cells assessed as early apoptotic cells at 10 uM after 72 hrs by Annexin-V-FITC/propidium iodide staining based flow cytometry relative to control; format: functional; outline: as §1
ASPC1 [24] = test: Antiproliferative activity against human AsPC1 cells assessed as cell viability at 10 uM after 72 hrs by CCK8 assay (reference value: 96.9%); format: functional; conditions: ASPC1, 72 h, read-out: Activity
Ramos = test: Antiproliferative activity against human Ramos cells after 72 hrs by CCK8 assay; format: functional, cell-based
Outline: (§2)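 Cells in RPMI-1640 with 10% FBS and 1% penicillin-streptomycin, 37 °C, 5% CO2. Seeded at 3,000 to 5,000 cells/well and grown one day, then exposed to compound for 72 h at 1.25 to 40 µmol/L, five replicates per concentration. CCK-8 read-out is absorbance at 450 nm. Dose-response curves used five concentrations. IC50 is the mean of at least three separate experiments.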

PANC-1 [25] = test: Antiproliferative activity against human PANC1 cells assessed as cell viability at 2 uM after 72 hrs by CCK8 assay (reference value: 97.5%); format: functional; conditions: PANC-1, 72 h, read-out: Activity
ASPC1 [26] = test: Induction of apoptosis in human AsPC1 cells assessed as necrotic cells at 1 uM after 72 hrs by Annexin-V-FITC/propidium iodide staining based flow cytometry relative to control; format: functional; outline: as §1
NCI-H1975 = test: Antiproliferative activity against gefitinib-resistant human NCI-H1975 cells harboring FAK after 72 hrs by CCK8 assay; format: functional, cell-based; conditions: NCI-H1975, 72 h; outline: as §2
PANC-1 [27] = test: Antiproliferative activity against human PANC1 cells assessed as cell viability at 8 uM after 72 hrs by CCK8 assay (reference value: 97.5%); format: functional; conditions: PANC-1, 72 h, read-out: Activity
ASPC1 [28] = test: Induction of apoptosis in human AsPC1 cells assessed as viable cells at 5 uM after 72 hrs by Annexin-V-FITC/propidium iodide staining based flow cytometry relative to control; format: functional; conditions: ASPC1, 72 h, read-out: Activity; outline: as §1
ASPC1 [29] = test: Induction of apoptosis in human AsPC1 cells after 72 hrs by Annexin-V-FITC/propidium iodide staining based flow cytometry; format: functional, cell-based; outline: as §1
ASPC1 [30] = test: Induction of apoptosis in human AsPC1 cells assessed as late apoptotic cells at 5 uM after 72 hrs by Annexin-V-FITC/propidium iodide staining based flow cytometry relative to control; format: functional; outline: as §1
ASPC1 [31] = test: Induction of apoptosis in human AsPC1 cells assessed as necrotic cells at 10 uM after 72 hrs by Annexin-V-FITC/propidium iodide staining based flow cytometry relative to control; format: functional; outline: as §1
BXPC-3 = test: Antiproliferative activity against human BxPC3 cells after 72 hrs by CCK8 assay; conditions: BXPC-3, 72 h
PANC-1 [32] = test: Antiproliferative activity against human PANC1 cells assessed as cell viability at 2 uM after 48 hrs by CCK8 assay (reference value: 99%); format: functional; conditions: PANC-1, 48 h, read-out: Activity
ASPC1 [33] = test: Antiproliferative activity against human AsPC1 cells assessed as cell viability at 5 uM after 24 hrs by CCK8 assay relative to control; format: functional; conditions: ASPC1, 24 h, read-out: Activity

Compound: CNC(=O)c1ccccc1Nc1nc(Nc2ccc(NS(=O)(=O)c3ccc(F)cc3)cc2)ncc1Cl
- viability at 0.5 µM (PANC-1 [1]): 71.6%
- Activity (ASPC1 [2]): 27.3%
- viability at 0.5 µM (PANC-1 [3]): 45.9%
- Activity (ASPC1 [4]): 21.8%
- IC50 (PANC-1 [5]): 0.53 µM
- viability at 2 µM (PANC-1 [6]): 68.8%
- viability at 8 µM (PANC-1 [7]): 21.3%
- viability at 1.25 µM (ASPC1 [8]): 52%
- viability at 5 µM (ASPC1 [9]): 76%
- viability at 1.25 µM (ASPC1 [10]): 90%
- viability at 1.25 µM (ASPC1 [11]): 79.4%
- Activity (ASPC1 [12]): 1.1%
- IC50 (ASPC1 [13]): 3.92 µM
- IC50 (L02): 11.5 µM
- viability at 1 µM (ASPC1 [14]): 43.6%
- Activity (ASPC1 [15]): 28.5%
- viability at 8 µM (PANC-1 [16]): 42.8%
- viability at 10 µM (ASPC1 [17]): 12.1%
- viability at 10 µM (ASPC1 [18]): 52%
- viability at 0.5 µM (PANC-1 [19]): 53.3%
- viability at 10 µM (ASPC1 [20]): 47.1%
- viability at 5 µM (ASPC1 [21]): 49.1%
- Activity (ASPC1 [22]): 62.9%
- Activity (ASPC1 [23]): 24.4%
- viability at 10 µM (ASPC1 [24]): 23.9%
- IC50 (Ramos): 2.18 µM
- viability at 2 µM (PANC-1 [25]): 36.2%
- Activity (ASPC1 [26]): 0.6%
- IC50 (NCI-H1975): 3.71 µM
- viability at 8 µM (PANC-1 [27]): 17.2%
- viability at 5 µM (ASPC1 [28]): 24%
- Activity (ASPC1 [29]): Dose-dependent effect
- Activity (ASPC1 [30]): 53.1%
- Activity (ASPC1 [31]): 0.6%
- IC50 (BXPC-3): 6.92 µM
- viability at 2 µM (PANC-1 [32]): 39.3%
- viability at 5 µM (ASPC1 [33]): 79.4%

Compound: CNC(=O)c1ccccc1Nc1nc(Nc2ccc(Oc3ccc(NS(C)(=O)=O)cc3)cc2)ncc1Cl
- IC50 (PANC-1 [5]): 3.61 µM
- IC50 (ASPC1 [13]): 2.75 µM
- IC50 (L02): 16.5 µM
- IC50 (Ramos): 19.8 µM
- IC50 (NCI-H1975): 6.29 µM
- IC50 (BXPC-3): 14.2 µM

Compound: CNC(=O)c1ccccc1Nc1nc(Nc2ccc(NS(=O)(=O)c3ccc(OC)cc3)c(C)c2)ncc1Cl
- IC50 (PANC-1 [5]): 0.03 µM
- IC50 (ASPC1 [13]): 1.78 µM
- IC50 (L02): 2.88 µM
- IC50 (Ramos): 4.61 µM
- IC50 (NCI-H1975): 4.89 µM
- IC50 (BXPC-3): 10.6 µM

Compound: CNC(=O)c1ccccc1Nc1nc(Nc2ccc(N3CCOCC3)cc2OC)ncc1Cl
- IC50 (PANC-1 [5]): > 20 µM
- IC50 (ASPC1 [13]): 6.73 µM
- IC50 (L02): 5.37 µM
- IC50 (BXPC-3): 1.03 µM

Compound: Nc1ccn([C@@H]2O[C@H](CO)[C@@H](O)C2(F)F)c(=O)n1 [GEMCITABINE]
- IC50 (PANC-1 [5]): 30.4 µM
- IC50 (ASPC1 [13]): 26.8 µM
- IC50 (L02): > 20 µM
- IC50 (Ramos): > 10 µM
- IC50 (NCI-H1975): > 10 µM
- IC50 (BXPC-3): 20.2 µM

Compound: CNC(=O)c1ccccc1Nc1nc(Nc2ccc(NS(=O)(=O)c3ccc(C)cc3)c(OC)c2)ncc1Cl
- IC50 (PANC-1 [5]): > 40 µM
- IC50 (ASPC1 [13]): 10.1 µM
- IC50 (L02): > 40 µM
- IC50 (Ramos): 12.1 µM
- IC50 (NCI-H1975): 8.5 µM
- IC50 (BXPC-3): 22.5 µM
